{"source": "ChEMBL document CHEMBL4385646", "about": "“Structural development of 1H-pyrazolo-[3,4-b]pyridine-4-carboxylic acid derivatives as human peroxisome proliferator-activated receptor alpha (PPARα)-selective agonists” (Bioorg Med Chem Lett, 2019)", "key": {"[1]": {"target": "Peroxisome proliferator-activated receptor alpha (Homo sapiens) (UniProt Q07869)", "assay": "Displacement of fluormone pan-PPAR green from GST-tagged human PPARalpha ligand binding domain after 3 hrs by TR-FRET assay"}, "[2]": {"target": "T1, Peroxisome proliferator-activated receptor alpha (Homo sapiens) (UniProt Q07869)", "T1 sequence (whole entry)": "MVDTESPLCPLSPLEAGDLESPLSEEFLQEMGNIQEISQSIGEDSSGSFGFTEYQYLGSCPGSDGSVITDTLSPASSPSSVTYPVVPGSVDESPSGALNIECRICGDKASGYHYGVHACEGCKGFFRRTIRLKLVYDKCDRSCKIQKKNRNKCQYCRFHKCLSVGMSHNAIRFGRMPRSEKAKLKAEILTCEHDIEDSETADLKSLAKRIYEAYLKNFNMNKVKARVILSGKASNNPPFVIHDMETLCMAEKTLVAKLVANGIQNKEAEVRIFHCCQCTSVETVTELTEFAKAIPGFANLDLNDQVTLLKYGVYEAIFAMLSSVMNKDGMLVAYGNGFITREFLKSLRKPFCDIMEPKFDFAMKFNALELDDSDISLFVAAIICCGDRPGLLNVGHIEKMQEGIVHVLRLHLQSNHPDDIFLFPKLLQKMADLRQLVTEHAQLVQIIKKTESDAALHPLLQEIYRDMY", "assay": "Transactivation of human GAL4-fused PPARalpha LBD expressed in human HepG2 cells at 1 uM after 24 hrs by dual renilla-luciferase reporter gene assay relative to fenofibrate", "format": "cell-based", "method_in_brief": "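HepG2 cells cotransfected with 4xUAS-tk-luc and pBIND-hPPARα. Cells treated 24 h with compound at 1 μM final; fenofibrate 10 μM served as reference and 0.1% DMSO as vehicle. Read-out by reporter gene luciferase assay.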"}, "[3]": {"target": "T2, Peroxisome proliferator-activated receptor delta (Homo sapiens) (UniProt Q03181)", "T2 sequence (whole entry)": "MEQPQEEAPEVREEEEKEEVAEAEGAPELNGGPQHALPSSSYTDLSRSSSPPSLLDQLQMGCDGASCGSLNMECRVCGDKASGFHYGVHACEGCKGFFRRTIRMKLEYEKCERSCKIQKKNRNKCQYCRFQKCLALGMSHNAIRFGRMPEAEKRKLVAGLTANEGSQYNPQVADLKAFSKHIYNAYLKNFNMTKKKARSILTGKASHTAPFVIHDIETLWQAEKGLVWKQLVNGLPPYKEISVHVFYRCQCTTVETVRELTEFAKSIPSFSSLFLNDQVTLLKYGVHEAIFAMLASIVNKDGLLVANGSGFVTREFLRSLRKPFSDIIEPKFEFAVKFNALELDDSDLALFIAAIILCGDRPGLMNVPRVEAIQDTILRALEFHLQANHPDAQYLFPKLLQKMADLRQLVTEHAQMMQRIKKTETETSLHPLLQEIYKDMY", "assay": "Transactivation of human GAL4-fused PPARdelta expressed in human HepG2 cells after 24 hrs by dual renilla-luciferase reporter gene assay", "format": "cell-based", "method_in_brief": "(§1)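 HepG2 cells carried GAL4-fused human PPARγ or PPARδ, or mouse or rat PPARα, plus the 4xUAS-tk-luc reporter. Cells treated across a concentration range for 24 h. Luciferase normalized to Renilla activity and expressed as fold induction over vehicle, set as 1.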"}, "Rattus norvegicus [4]": {"system": "Rattus norvegicus", "assay": "[…] activity in fructose-challenged Sprague-Dawley rat assessed as increase in liver SLC25A20 mRNA expression at 10 mg/kg, po administered once daily via gavage for 2 weeks measured after 5 hrs fasting by SYBR green dye-based RT-PCR analysis", "format": "functional, organism-based", "method_in_brief": "(§2)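 Male rats were given 25% fructose in drinking water for 3 weeks. They then received 10 mg/kg/day orally in 0.5% methylcellulose (vehicle control) for 2 more weeks while fructose continued. Liver mRNA was measured by real-time RT-PCR, normalized to β2-microglobulin and set as 1 in the vehicle group. Values are means ± S.D.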"}, "Rattus norvegicus [5]": {"system": "Rattus norvegicus", "assay": "[…] activity in fructose-challenged Sprague-Dawley rat assessed as reduction in serum triglyceride level at 10 mg/kg, po administered once daily via gavage for 2 weeks measured after 5 hrs fasting", "format": "functional, organism-based", "method_in_brief": "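Male rats had 25% fructose in drinking water for 3 weeks, then oral dosing at 10 mg/kg/day for 2 weeks with fructose continued. The vehicle group got 0.5% methylcellulose. Serum triglyceride was measured after the 2-week treatment.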"}, "[6]": {"assay": "Selectivity ratio of EC50 for mouse GAL4-fused PPARalpha expressed in human HepG2 cells to EC50 for human GAL4-fused PPARalpha LBD expressed in human HepG2 cells", "format": "cell-based"}, "[7]": {"assay": "Selectivity ratio of EC50 for rat GAL4-fused PPARalpha expressed in human HepG2 cells to EC50 for human GAL4-fused PPARalpha LBD expressed in human HepG2 cells", "format": "cell-based"}, "[8]": {"target": "T1, Peroxisome proliferator-activated receptor alpha (Homo sapiens)", "assay": "Transactivation of human PPARalpha in human FLC4 cells assessed as upregulation of PDK4 mRNA expression after 48 hrs by SYBR green dye-based RT-PCR analysis", "format": "cell-based", "method_in_brief": "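FLC4 cells treated for 48 h with various concentrations. PDK4 mRNA measured by real-time RT-PCR, normalized to β2-microglobulin and set as 1 in vehicle. Values are means ± S.D.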"}, "[9]": {"target": "T3, Peroxisome proliferator-activated receptor gamma (Homo sapiens) (UniProt P37231)", "T3 sequence (whole entry)": "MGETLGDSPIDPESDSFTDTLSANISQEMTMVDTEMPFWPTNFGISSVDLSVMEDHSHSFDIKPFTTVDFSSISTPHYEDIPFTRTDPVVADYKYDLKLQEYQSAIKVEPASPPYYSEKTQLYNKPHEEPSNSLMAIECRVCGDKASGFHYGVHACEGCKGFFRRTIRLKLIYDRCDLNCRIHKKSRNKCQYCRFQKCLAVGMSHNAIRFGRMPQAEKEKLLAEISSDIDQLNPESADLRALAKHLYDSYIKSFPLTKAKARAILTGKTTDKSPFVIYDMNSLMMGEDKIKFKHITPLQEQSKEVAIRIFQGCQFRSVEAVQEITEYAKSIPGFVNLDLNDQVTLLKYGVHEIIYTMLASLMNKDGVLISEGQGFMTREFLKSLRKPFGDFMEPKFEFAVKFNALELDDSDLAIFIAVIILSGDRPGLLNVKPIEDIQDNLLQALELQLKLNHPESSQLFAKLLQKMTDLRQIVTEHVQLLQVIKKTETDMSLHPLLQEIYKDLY", "assay": "Transactivation of human GAL4-fused PPARgamma expressed in human HepG2 cells at 30 uM after 24 hrs by renilla luciferase reporter gene assay", "format": "cell-based", "method_in_brief": "as §1"}, "Rattus norvegicus [10]": {"system": "Rattus norvegicus", "assay": "[…] activity in fructose-challenged Sprague-Dawley rat assessed as increase in liver CPT1A mRNA expression at 10 mg/kg, po administered once daily via gavage for 2 weeks measured after 5 hrs fasting by SYBR green dye-based RT-PCR analysis", "format": "functional, organism-based", "method_in_brief": "as §2"}, "Rattus norvegicus [11]": {"system": "Rattus norvegicus", "assay": "[…] activity in fructose-challenged Sprague-Dawley rat assessed as increase in liver ACADM mRNA expression at 10 mg/kg, po administered once daily via gavage for 2 weeks measured after 5 hrs fasting by SYBR green dye-based RT-PCR analysis", "format": "functional, organism-based", "method_in_brief": "as §2"}, "Rattus norvegicus [12]": {"system": "Rattus norvegicus", "assay": "[…] activity in fructose-challenged Sprague-Dawley rat assessed as increase in liver ACOX1 mRNA expression at 10 mg/kg, po administered once daily via gavage for 2 weeks measured after 5 hrs fasting by SYBR green dye-based RT-PCR analysis", "format": "functional, organism-based", "method_in_brief": "as §2"}, "[13]": {"target": "T1, Peroxisome proliferator-activated receptor alpha (Homo sapiens)", "assay": "Transactivation of human PPARalpha LBD expressed in human HepG2 cells at 10 uM after 24 hrs in presence of PPARalpha antagonist by dual renilla-luciferase reporter gene assay", "format": "cell-based", "method_in_brief": "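Transfected HepG2 cells (4xUAS-tk-luc plus pBIND-hPPARα) were pretreated 1 h with graded GW6471 before agonist was added at 10 μM final. Reporter luciferase was read after treatment. Percent inhibition was calculated relative to activity without GW6471, taken as 100%.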"}, "Rattus norvegicus [14]": {"system": "Rattus norvegicus", "assay": "[…] activity in fructose-challenged Sprague-Dawley rat assessed as increase in liver ACADM mRNA expression at 30 mg/kg, po administered once daily via gavage for 2 weeks measured after 5 hrs fasting by SYBR green dye-based RT-PCR analysis", "format": "functional, organism-based", "method_in_brief": "as §2, with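 “30” for “10”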"}, "Rattus norvegicus [15]": {"system": "Rattus norvegicus", "assay": "[…] activity in fructose-challenged Sprague-Dawley rat assessed as increase in liver ACOX1 mRNA expression at 30 mg/kg, po administered once daily via gavage for 2 weeks measured after 5 hrs fasting by SYBR green dye-based RT-PCR analysis", "format": "functional, organism-based", "method_in_brief": "as §2, with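 “30” for “10”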"}, "Rattus norvegicus [16]": {"system": "Rattus norvegicus", "assay": "[…] activity in fructose-challenged Sprague-Dawley rat assessed as increase in liver SLC25A20 mRNA expression at 30 mg/kg, po administered once daily via gavage for 2 weeks measured after 5 hrs fasting by SYBR green dye-based RT-PCR analysis", "format": "functional, organism-based", "method_in_brief": "as §2, with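 “30” for “10”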"}, "Rattus norvegicus [17]": {"system": "Rattus norvegicus", "assay": "[…] activity in fructose-challenged Sprague-Dawley rat assessed as increase in liver CPT1A mRNA expression at 30 mg/kg, po administered once daily via gavage for 2 weeks measured after 5 hrs fasting by SYBR green dye-based RT-PCR analysis", "format": "functional, organism-based", "method_in_brief": "as §2, with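 “30” for “10”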"}, "Rattus norvegicus [18]": {"system": "Rattus norvegicus", "assay": "[…] activity in fructose-challenged Sprague-Dawley rat assessed as reduction in serum triglyceride level at 30 mg/kg, po administered once daily via gavage for 2 weeks measured after 5 hrs fasting", "format": "functional, organism-based", "method_in_brief": "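Male rats had 25% fructose in drinking water for 3 weeks, then oral dosing at 30 mg/kg/day for 2 weeks with fructose continued. The vehicle group got 0.5% methylcellulose. Serum triglyceride was measured after the 2-week treatment.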"}}, "note": "Active and inactive are the calls of the source. The calls are words filed in the database; no cut-off is given here."}
{"smiles": "Cc1cc(C(=O)O)c2c(C(C)C)nn(-c3ccc(Cl)cc3)c2n1", "values": [{"measurement": "inhibition", "setting": "[1]", "value": "Dose-dependent effect"}, {"measurement": "activation relative to fenofibrate", "setting": "[2]", "value": 187}, {"measurement": "Activity", "setting": "[3]", "value": "inactive"}, {"measurement": "Activity", "setting": "Rattus norvegicus [4]", "value": "Active"}, {"measurement": "Activity", "setting": "Rattus norvegicus [5]", "value": "Active"}, {"measurement": "Ratio EC50", "setting": "[6]", "value": 20}, {"measurement": "Ratio EC50", "setting": "[7]", "value": 20}, {"measurement": "Activity", "setting": "[8]", "value": "Dose-dependent effect"}, {"measurement": "Activity", "setting": "[9]", "value": "Active"}, {"measurement": "Activity", "setting": "Rattus norvegicus [10]", "value": "Active"}, {"measurement": "Activity", "setting": "Rattus norvegicus [11]", "value": "Active"}, {"measurement": "Activity", "setting": "Rattus norvegicus [12]", "value": "Active"}, {"measurement": "Activity", "setting": "[13]", "value": "inactive"}]}
{"smiles": "CC(C)OC(=O)C(C)(C)Oc1ccc(C(=O)c2ccc(Cl)cc2)cc1", "values": [{"measurement": "Activity", "setting": "Rattus norvegicus [14]", "value": "Active"}, {"measurement": "Activity", "setting": "Rattus norvegicus [15]", "value": "Active"}, {"measurement": "Activity", "setting": "Rattus norvegicus [16]", "value": "Active"}, {"measurement": "Activity", "setting": "Rattus norvegicus [17]", "value": "Active"}, {"measurement": "Activity", "setting": "Rattus norvegicus [18]", "value": "Active"}]}
